ADAM10 inh: inhibitors of human ADAM10; O14672; recombinant ADAM10, EDANS/DABCYL FRET peptide cleavage, 3 h; inhibition, % at 7 µM; 0.62% of 370,000 active; AID 720582;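 active = inhibition above a per-campaign cutoff equal to the mean of compounds falling between control-based bounds plus 3 SD, cut at about 20% in these data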;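 note: 0% = DMSO wells while the 100% control is not disclosed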
GASC-1 inh: blocks human GASC-1 demethylase activity; Q9H3R0; GST-JMJD2C(1-420) H3K9me3 demethylation, DELFIA europium; inhibition, % at 2.35 µM; 0.069% of 330,000 active; AID 2099;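 active = more than half of a compound's replicate wells show inhibition beyond 50%, single wells judged on their own value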;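 note: signal counts dimethyl H3K9 product captured on neutravidin plate; 0% = median of DMSO wells and 100% = 0.3 times that DMSO median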
NR2E3 ag-1: human photoreceptor-specific nuclear receptor agonism | inhibition of corepressor binding, % at 3.98 µM | CHO-S Gal4-NCOR/VP16-NR2E3 two-hybrid, luciferase | 0.35% of 360,000 active | Q9Y5X4;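 active = inhibition above the mean of all tested compounds plus 3 SD, cut at about 70% in these data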;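 note: 0% = DMSO with NR2E3 transfected cells and 100% = cells lacking NR2E3 construct; higher means lower luciferase signal from less NR2E3 corepressor binding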
Target sequence (Q9Y5X4 whole entry, looked up, the tested form may be a part): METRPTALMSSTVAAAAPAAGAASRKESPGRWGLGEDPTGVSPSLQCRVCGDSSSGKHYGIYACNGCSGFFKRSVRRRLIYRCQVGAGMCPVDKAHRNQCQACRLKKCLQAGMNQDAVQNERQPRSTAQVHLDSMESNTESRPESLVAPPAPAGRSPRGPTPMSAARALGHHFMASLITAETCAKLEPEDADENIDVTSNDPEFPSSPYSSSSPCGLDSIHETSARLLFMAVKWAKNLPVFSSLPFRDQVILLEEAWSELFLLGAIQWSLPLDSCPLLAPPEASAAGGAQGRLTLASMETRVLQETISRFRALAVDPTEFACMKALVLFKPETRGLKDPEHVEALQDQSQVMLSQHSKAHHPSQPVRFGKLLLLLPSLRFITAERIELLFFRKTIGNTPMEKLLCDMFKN
KLK7 zymogen act: activates the human kallikrein-7 zymogen; 0.9% of 370,000 active; purified proKLK7, EDANS-DABCYL substrate fluorescence; 100% is mature enzyme control, 0% vehicle; P49862; activation, % at 7 µM;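 active = activation above the mean of all tested compounds plus 3 SD, computed per campaign excluding outliers beyond control limits, cut at about 13% in these data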
Target sequence (P49862 whole entry, looked up): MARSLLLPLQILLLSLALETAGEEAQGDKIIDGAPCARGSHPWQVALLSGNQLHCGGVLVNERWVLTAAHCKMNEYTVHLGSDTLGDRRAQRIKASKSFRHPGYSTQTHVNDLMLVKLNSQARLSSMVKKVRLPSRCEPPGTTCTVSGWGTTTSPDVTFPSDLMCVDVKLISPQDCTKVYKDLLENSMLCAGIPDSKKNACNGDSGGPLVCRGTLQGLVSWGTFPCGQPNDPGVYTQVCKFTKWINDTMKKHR
ADAM17 inh: inhibitors of human ADAM17; inhibition, % at 6.95 µM; AID 720648; 0.83% of 370,000 active; recombinant ADAM17, EDANS/DABCYL FRET peptide cleavage;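 active = inhibition above the mean of compounds lying between control limits plus 3 SD, set per campaign, cut at about 8.5% in these data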;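 note: 0% = DMSO-only wells as the low control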
NR2E3 ag-2: activates human photoreceptor nuclear receptor NR2E3. inhibition of corepressor binding, % at 4.78 µM. 0.12% of 320,000 active. Q9Y5X4. GST-NR2E3/biotin-RetCOR TR-FRET, 1536-well;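 active = percent inhibition above the cutoff of mean plus 3 SD of all tested compounds, set per screening campaign, cut at about 20% in these data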;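 note: 0% = DMSO wells and 100% = biotin wells as full block of FRET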
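Material: NR2E3–RetCOR corepressor complex | Quantity: 1.35 nM GST-tagged NR2E3 final | Schedule: 5 h at 4 °C | Replication: Singlicate compound wells | Reagent: RetCOR corepressor, biotinylated, 7 nM | Controls: Biotin wells as high control, 0.6% DMSO wells as low control | Signal: TR-FRET, Eu(K)-anti-GST donor, streptavidin-D2 acceptor, ex 340, em 617/671 nm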
KLK7 act conf: proKLK7 activation, confirmation | 68% of 3,200 active | activation, % at 7 µM | shares compounds with KLK7 zymogen act | purified proKLK7, EDANS-DABCYL substrate fluorescence; scaled: vehicle 0, mature enzyme 100;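 active = activation, as change over the incubation, above the mean of all tested compounds plus 3 SD, cut at about 13% in these data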
EDANS interfere: counter-screen for kallikrein-7 activators: EDANS-DABCYL optical interference | shares compounds with KLK7 zymogen act | EDANS-DABCYL substrate fluorescence interference, no enzyme, 4 h; solvent 0%, active enzyme control 100% | activation, % at 7 µM | 80% of 3,200 active | AID 686952;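 active = activation above the all-compound mean plus 3 SD, ignoring values outside control-based bounds, cut at about 4.8% in these data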;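 note: value is the 4 h activation minus the activation read at time zero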
ADAM10 confirm: confirmation of inhibitors of human ADAM10. shares compounds with ADAM10 inh. ADAM10 QFRET peptide cleavage, EDANS fluorescence. inhibition, % at 6.95 µM. 1% of 2,100 active. AID 743208;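 active = inhibition above about 20% chosen separately for each screening run, limit read from the data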;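 note: 0% = DMSO wells and 100% = marimastat wells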
ADAM17 ctr: inhibits human ADAM17 in ADAM10 exosite counter-screen. 0.5% of 2,100 active. ADAM17 QFRET peptide cleavage, EDANS fluorescence. shares compounds with ADAM10 inh. inhibition, % at 6.95 µM. AID 743214;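 active = mean triplicate inhibition above the solvent-only control wells' mean plus 3 SD, cut at about 12% in these data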;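 note: 0% = DMSO wells and 100% = marimastat wells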
* = called active by the depositor; i = inactive; nt = not tested or not shown. Sampled rows, rich in hits. Any-hit rate of the full collection: about 2.5%.

SMILES	ADAM10 inh	GASC-1 inh	NR2E3 ag-1	KLK7 zymogen act	ADAM17 inh	NR2E3 ag-2	ADAM10 confirm	ADAM17 ctr	others
OC(c1ccccc1)(c1nc(-c2ccc(F)c(Cl)c2)cs1)C(F)(F)F (stereo not drawn)	22*	nt	-5	1	8	nt	9	3
CCOc1ccc(NC(=O)CN(C)C(=O)CSCc2cccc(C)c2)cc1OCC	30*	3	-31	0	0	-6	6	1
COc1ccc(OC)c(NC(=O)COC(=O)CN2C(=O)NC3(CCCC3)C2=O)c1	-9	3	2	0	-4	-1	nt	nt
COc1ccc(N=C2SCC(c3ccc([N+](=O)[O-])cc3)=NN2CCO)cc1	3	-9	11	-1	4	1	nt	nt
COc1cc(CCCN2CCNC[C@@H]2Cc2ccc(O)cc2)cc(OC)c1OC	-7	2	3	-1	-6	1	nt	nt
Cc1ccc2c(c1)/C(=C/c1ccc(F)cc1)C(=O)N2	22*	3	-23	-1	3	-2	1	0
CC(C)N(Cc1c(O)ccc2c(=O)c(-c3ccc(Cl)cc3)coc12)C(C)C	-153	-5	-6	-2	-59	0	nt	nt
O=C(Nc1ccccc1)c1ccccc1Oc1ccc(C(F)(F)F)cc1[N+](=O)[O-]	21*	-13	17	1	-5	1	4	1
O=C(COC(=O)Cc1c(Cl)cccc1Cl)Nc1ccccc1-c1ccccc1	23*	14	7	1	8	1	3	2
CC(Oc1ccccc1Cl)C(=O)Nc1ccc(S(=O)(=O)Nc2nccs2)cc1 (stereo not drawn)	51*	0	-20	0	-36	1	0	0
CCC(C(=O)Oc1c(C(C)C)cccc1C(C)C)c1ccccc1 (stereo not drawn)	79*	4	16	1	5	1	-1	0
C/C(=N\Nc1nc2ccccc2s1)c1cccs1	25*	-14	-135	1	7	-3	8	3
CCC1(c2ccc(F)cc2)NC(=O)N(CC(=O)NC2CCCCCC2)C1=O (stereo not drawn)	0	6	0	0	0	nt	nt	nt
CC(O)(c1ccc(F)c(F)c1)c1nc(-c2ccc(F)c(Cl)c2)cs1 (stereo not drawn)	22*	nt	-14	0	8	nt	8	3
CCC(=O)Nc1c(-c2ccc(Cl)cc2)c(=O)c2ccccc2n1C	-17	6	24	0	-1	nt	nt	nt
CN(c1ccc(C(=O)NCCSCc2ccccc2)cc1)S(=O)(=O)c1ccccc1	13	1	5	1	3	-4	nt	nt
C=CCC[C@@H](Cc1ccc(F)cc1)C(=O)OC[C@@H](NC(=O)[C@@H](CC=C)CC(=O)N[C@@H](CO)Cc1ccccc1)C(C)(C)C	21*	0	12	0	7	nt	5	1
O=C(CCc1ccccc1)N[C@H]1[C@H](OC(=O)c2ccco2)CCC[C@@]12C(=O)N(Cc1ccccc1)c1ccccc12	21*	nt	nt	1	6	nt	4	2
O=C(CSc1cn[nH]n1)Nc1nc2ccccc2s1	20*	15	-62	0	2	4	1	0
CCCSc1ncc(Cl)c(C(=O)Nc2ccc(S(=O)(=O)N3CC(C)OC(C)C3)cc2)n1 (stereo not drawn)	20*	1	-11	67*	7	-1	10	4	KLK7 act conf=-145;EDANS interfere=-145
CC1=C(C(=O)N2CCCCCC2)CC(CC(=O)NCCc2ccccn2)C(=O)N1CCC1=CCCCC1 (stereo not drawn)	-2	nt	-23	0	-4	nt	nt	nt
Cc1ccc(S(=O)(=O)Nc2ccc3ccccc3n2)cc1	-50	-2	-21	1	-19	1	nt	nt
COC(=O)/C=C/c1oc2ccccc2c1C	-5	-25	2	0	-2	2	nt	nt
CCOc1ccc2nc(CN3CCN(Cc4ccsc4)C(CCO)C3)ccc2c1 (stereo not drawn)	-42	6	19	-1	-15	-2	nt	nt
C[C@H]1Cn2nnc(-c3ccccc3)c2Cn2c3ccccc3c(=O)n21	-189	nt	nt	1	-49	nt	nt	nt
SMILES	ADAM10 inh	GASC-1 inh	NR2E3 ag-1	KLK7 zymogen act	ADAM17 inh	NR2E3 ag-2	ADAM10 confirm	ADAM17 ctr	others
C[C@H]1CN(c2ccc(N3CCNC[C@@H]3C)cc2C#N)CCN1Cc1ccccc1	-20	nt	nt	0	-4	nt	nt	nt
O=C(N/N=C\c1ccc(Cl)cc1Cl)c1sccc1-n1cccc1	20*	-14	-59	0	2	1	7	2
COc1ccc(/C=N/Nc2cc(N3CCCC3)nc(N3CCCC3)n2)cc1	65*	-14	-9	-1	0	4	-42	-17
C#CCOCCOCCOCCNc1nc(N2CCN(C(=O)CCCCCCCCCCNC(=O)[C@@H](CCSC)n3cc(CCO)nn3)CC2)nc(N2CCN(C(=O)CCCCCCCCCCNC(=O)[C@@H]([C@H](C)O)n3cc(C)nn3)CC2)n1	20*	0	15	0	5	3	2	0
CC(C)(C)OC(=O)CNC(=O)c1nc[nH]c1C(=O)NCc1ccccc1	0	-2	7	0	-1	-2	nt	nt
O=S(=O)(c1cccc(C(F)(F)F)c1)N1CCC(CO)(CCCc2ccccc2)CC1	22*	25	-15	0	8	1	1	1
O=C(COc1ccc2c(-c3ccccc3)cc(=O)oc2c1)NCC1CCC(C(=O)O)CC1 (stereo not drawn)	-7	-2	-39	0	-5	-1	nt	nt
CCOC(=O)C1CCN(C(c2cc3ccc(C)c(C)c3[nH]c2=O)c2nnnn2C2CCCCC2)CC1 (stereo not drawn)	-33	14	2	9	-10	-2	nt	nt
CC[C@@]12C(=O)N(c3cccc(Br)c3)C(=O)N1[C@H](c1cccc(C)c1)[C@@H]1C(=O)N(Cc3ccccc3)C(=O)[C@@H]12	21*	-12	-5	1	8	1	5	2
CCCC(NC(=O)COc1cc2c(c3oc(=O)c(C)c(C)c13)CCC(C)(C)O2)C(=O)O (stereo not drawn)	i	0	-25	-2	-282	-3	nt	nt

Bioassay records: PubChem BioAssay, several laboratories
